The subject of experiment [1] is Ctenocephalides felis. The experiment can be described thus: Insecticidal activity against Ctenocephalides felis by artificial membrane feeding assay. It is filed as functional. In short, it runs like this: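 Ex-vivo artificial membrane feeding assay, 20-25 cat fleas per titration level; compounds dissolved or suspended in bovine blood fed to fleas. LD90 taken as the concentration killing >90% of fleas.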

A short description of experiment [2]: Displacement of [35S]nodulisporic amide from Glutamate gated chloride channel alpha subunit/GABA gated chloride channel subunit Rdl in Drosophila melanogaster head membrane. Summed up:
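Competition binding against [35S]nodulisporic amide (10 pM ligand) on Drosophila melanogaster head membranes. Compounds prepared as 20 mM DMSO stocks, tested from 10 µM down to 10 pM (0.1 pM for potent ones) in 0.5 log steps, in triplicate. Each compound assayed at least twice; IC50 reported as geometric mean. Where label recovery increased, the highest concentration without "precipitation" is reported instead.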

What is called IC50 is the concentration needed to halve the response being measured. A higher IC50 goes with weaker potency in that assay.

As for `C=C(C)[C@H]1C(=O)c2c3c(cc4c5c(n1c24)[C@@]1(C)[C@@H](CC[C@H]2[C@](C)(CC/C=C(\C)C(=O)O)[C@@H](O)CC[C@@]21C)C5)C1=CC(C)(C)OC(C)(C)C1=C3`, the LD90 in experiment [1] is more than 15.1 µM. Further, the IC50 in experiment [2] amounted to 23 nM.

Take `C=C(C)[C@H]1C(=O)c2c3c(cc4c5c(n1c24)[C@@]1(C)C(CC[C@H]2[C@](C)(/C=C/C=C(\C)C(=O)O)[C@@H](O)CC[C@@]21C)C5)C1=CC(C)(C)OC(C)(C)C1[C@@H]3O` (stereo not given in full) [NOD ACID A]: in experiment [1], the LD90 was 1.5 µM. The molecule further registered an IC50 in experiment [2] of 0.27 nM.

`C/C(=C\CC[C@]1(C)[C@@H](O)CC[C@@]2(C)[C@H]1CC[C@H]1Cc3c([nH]c4ccccc34)[C@@]12C)C(=O)O` [NODULISPORIC ACID F] came in with an LD90 in experiment [1] of 45.9 µM. Besides, the IC50 in experiment [2] was more than 10000 nM.

As to `C/C(=C\[C@@H]1C[C@@]2(C)[C@@H]3CC[C@H]4Cc5c([nH]c6cc7c(cc56)C5=CC(C)(C)OC(C)(C)[C@H]5C7)[C@]4(C)[C@@]3(C)CC[C@]2(O)O1)C(=O)O` [NODULISPORIC ACID D1], in experiment [2], the IC50 was more than 10000 nM.

`C=C(C)[C@H]1C(=O)c2c3c(cc4c5c(n1c24)[C@@]1(C)[C@@H](CC[C@@H]2[C@]1(C)CC[C@]1(O)O[C@H]([C@H](O)[C@H](C)C(=O)O)C[C@@]21C)C5)C1=CC(C)(C)OC(C)(C)[C@H]1[C@@H]3O` [NODULISPORIC ACID A12] came in with an LD90 in experiment [1] of 14 µM. For the same molecule, the IC50 in experiment [2] was 70 nM.

Take `C=C(C)[C@H]1Cc2c3c(cc4c5c(n1c24)[C@@]1(C)[C@@H](CC[C@H]2[C@](C)(/C=C/C=C(\C)C(=O)OC)[C@@H](O)CC[C@@]21C)C5)C1=CC(C)(C)OC(C)(C)[C@H]1[C@@H]3O`: the LD90 in experiment [1] is 147.1 µM. Also, the IC50 in experiment [2] came out at 2.6 nM.

In experiment [2], `COC(=O)/C(C)=C/[C@@H]1C[C@@]2(C)[C@@H]3CC[C@H]4Cc5c([nH]c6cc7c(cc56)C5=CC(C)(C)OC(C)(C)[C@H]5C7)[C@]4(C)[C@@]3(C)CC[C@]2(O)O1` [NODULISPORIC ACID D1 METHYL ESTER] yielded an IC50 of more than 100 nM.

Take `CC(C)=CCc1cc2[nH]c3c(c2cc1CC=C(C)C)C[C@@H]1CC[C@H]2[C@](C)(CC/C=C(\C)C(=O)O)[C@@H](O)CC[C@]2(C)[C@@]31C`: the IC50 in experiment [2] was 2140 nM.

Turning to `C=C(C)[C@H]1C(=O)c2c3c(cc4c5c(n1c24)[C@@]1(C)[C@@H](CC[C@H]2[C@](C)(/C=C/C=C(\C)C(=O)OC)[C@@H](O)CC[C@@]21C)C5)C1=CC(C)(C)OC(C)(C)[C@H]1[C@@H]3O`, the LD90 in experiment [1] was determined as 14.4 µM. Besides, the IC50 in experiment [2] was 0.43 nM.

In turn, `C=C(C)[C@H]1Cc2c3c(cc4c5c(n1c24)[C@@]1(C)[C@@H](CC[C@H]2[C@](C)(/C=C/C=C(\C)C(=O)O)[C@@H](O)CC[C@@]21C)C5)C1=CC(C)(C)OC(C)(C)[C@H]1[C@@H]3O` [NODULISPORIC ACIDS B] yielded an LD90 in experiment [1] of 150 µM. The same molecule displayed an IC50 in experiment [2] of 17.4 nM.

With `CC(C)=CCc1c2c(cc3c4c([nH]c13)[C@@]1(C)[C@@H](CC[C@@H]3[C@]1(C)CC[C@]1(O)O[C@H]([C@H](O)[C@H](C)C(=O)O)C[C@@]31C)C4)C1=CC(C)(C)OC(C)(C)[C@H]1[C@@H]2O` [NODULISPORIC ACID C2], the LD90 in experiment [1] is more than 142.5 µM. In experiment [2], this molecule displayed an IC50 of 71.5 nM.

Molecule `C[C@H](C(=O)O)[C@@H](O)[C@@H]1C[C@@]2(C)[C@@H]3CC[C@H]4Cc5c([nH]c6cc7c(cc56)C5=CC(C)(C)OC(C)(C)[C@H]5C7)[C@]4(C)[C@@]3(C)CC[C@]2(O)O1` [NODULISPORIC ACID D2] yielded an IC50 in experiment [2] of 22.1 nM.

`C=C(C)[C@H]1Cc2c3c(cc4c5c(n1c24)[C@@]1(C)[C@@H](CC[C@@H]2[C@]1(C)CC[C@]1(O)O[C@H](/C=C(\C)C(=O)O)C[C@@]21C)C5)C1=CC(C)(C)OC(C)(C)[C@H]1[C@@H]3O` [NODULISPORIC ACID B1]: the LD90 in experiment [1] was more than 147.7 µM. Further, the IC50 in experiment [2] is 121 nM.

In the case of `C=C(C)[C@H]1Cc2c3c(cc4c5c(n1c24)[C@@]1(C)[C@@H](CC[C@@H]2[C@]1(C)CC[C@]1(O)O[C@H]([C@H](O)[C@H](C)C(=O)O)C[C@@]21C)C5)C1=CC(C)(C)OC(C)(C)[C@H]1[C@@H]3O` [NODULISPORIC ACID B2], in experiment [1], the LD90 was more than 142.9 µM. Further, the IC50 in experiment [2] turned out to be 101 nM.

`C=C(C)[C@H]1C(=O)c2c3c(cc4c5c(n1c24)[C@@]1(C)[C@@H](CC[C@@H]2[C@]1(C)CC[C@]1(O)O[C@H](/C=C(\C)C(=O)O)C[C@@]21C)C5)C1=CC(C)(C)OC(C)(C)[C@H]1[C@@H]3O` [NODULISPORIC ACID A1] showed an LD90 in experiment [1] of 7.3 µM. Further, in experiment [2], the IC50 stood at 10.5 nM.

In experiment [2], `COC(=O)/C(C)=C/CC[C@]1(C)[C@@H](O)CC[C@@]2(C)[C@H]1CC[C@H]1Cc3c([nH]c4cc(CC=C(C)C)c(CC=C(C)C)cc34)[C@@]12C` returned an IC50 of more than 100 nM.

As for `C/C(=C\C=C\[C@]1(C)C(=O)CC[C@@]2(C)[C@H]1CC[C@H]1Cc3c([nH]c4cc5c(cc34)C3=CC(C)(C)OC(C)(C)[C@H]3C5)[C@@]12C)C(=O)O` [NODULISPORIC ACID D3], the IC50 in experiment [2] was more than 1000 nM.

In experiment [1], `CC(C)=CCc1c2c(cc3c4c([nH]c13)[C@@]1(C)[C@@H](CC[C@H]3[C@](C)(CC/C=C(\C)C(=O)O)[C@@H](O)CC[C@@]31C)C4)C1=CC(C)(C)OC(C)(C)C1=C2` yielded an LD90 of 15.3 µM. The molecule also gave an IC50 in experiment [2] of more than 100 nM.

As for `COC(=O)/C(C)=C/C=C/[C@]1(C)[C@@H](O)CC[C@@]2(C)[C@H]1CC[C@H]1Cc3c([nH]c4cc5c(cc34)C3=CC(C)(C)OC(C)(C)[C@H]3C5)[C@@]12C` [NODULISPORIC ACID D METHYL ESTER], the IC50 in experiment [2] is more than 100 nM.

Consider `C=C(C)[C@H]1C(=O)c2c3c(cc4c5c(n1c24)[C@@]1(C)[C@@H](CC[C@H]2[C@](C)(CC/C=C(\C)C(=O)O)[C@@H](O)CC[C@@]21C)C5)C1=CC(C)(C)OC(C)(C)[C@H]1[C@@H]3O` [NODULISPORIC ACID A4], for which the LD90 in experiment [1] came to 14.7 µM. This molecule showed an IC50 in experiment [2] of 2.4 nM.

The molecule `CC(C)=CCc1c2c(cc3c4c([nH]c13)[C@@]1(C)[C@@H](CC[C@H]3[C@](C)(/C=C/C=C(\C)C(=O)O)[C@@H](O)CC[C@@]31C)C4)C1=CC(C)(C)OC(C)(C)[C@H]1[C@@H]2O` [NODULISPORIC ACID C] registered an LD90 in experiment [1] of 15 µM. In experiment [2], this molecule gave an IC50 of 5.2 nM.

In turn, `CC(C)=CCc1c2c(cc3c4c([nH]c13)[C@@]1(C)[C@@H](CC[C@@H]3[C@]1(C)CC[C@]1(O)O[C@H](/C=C(\C)C(=O)O)C[C@@]31C)C4)C1=CC(C)(C)OC(C)(C)[C@H]1[C@@H]2O` [NODULISPORIC ACID C1] had an LD90 in experiment [1] of more than 146.2 µM. This molecule had an IC50 in experiment [2] of 52.3 nM.

`C/C(=C\C=C\[C@]1(C)[C@@H](O)CC[C@@]2(C)[C@H]1CC[C@H]1Cc3c([nH]c4cc5c(cc34)C3=CC(C)(C)OC(C)(C)[C@H]3C5)[C@@]12C)C(=O)O` [NODULISPORIC ACID] returned an LD90 in experiment [1] of 92.6 µM. Besides, the IC50 in experiment [2] is more than 1000 nM.

Turning to `COC(=O)[C@@H](C)[C@@H](O)[C@@H]1C[C@@]2(C)[C@@H]3CC[C@H]4Cc5c([nH]c6cc7c(cc56)C5=CC(C)(C)OC(C)(C)[C@H]5C7)[C@]4(C)[C@@]3(C)CC[C@]2(O)O1` [NODULISPORIC ACID D2 METHYL ESTER], the IC50 in experiment [2] is more than 10000 nM.
